Experimental data taken from ChEMBL document CHEMBL1152785, “Synthesis and biological evaluation of a series of novel inhibitor of Nek2/Hec1 analogues” (J Med Chem, 2009).
Activity calls are given as the source filed them. No cut-off for these calls is given here.

Columns and labels:
[1] = system: HeLa; assay: Cytotoxicity against human HeLa cells after 4 days by XTT assay; type: functional, cell-based; conditions: 96 h
Summary of the method: (§1)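 XTT assay with four-day drug treatment. Cells were plated one day before dosing and drug was added on day 2. XTT was read on day 5 after drug addition by absorbance at 595 nm. Absorbance was converted to percent survival against mock-treated cells to give dose-dependent cytotoxicity. Triplicate sets. HeLa, MDA-MB231 and MDA-MB468 were maintained in DMEM with 10% FBS.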

[2] = system: K562; assay: Cytotoxicity against human K562 cells after 4 days by XTT assay; type: functional, cell-based; conditions: K562, 96 h
[3] = system: MDA-MB-231; assay: Cytotoxicity against human MDA-MB-231 cells after 4 days XTT assay; type: functional, cell-based; conditions: MDA-MB-231, 96 h; summary of the method: as §1
[4] = system: MDA-MB-468; assay: Cytotoxicity against human MDA-MB-468 cells after 4 days by XTT assay; type: functional, cell-based; conditions: MDA-MB-468, 96 h; summary of the method: as §1
[5] = system: HeLa; assay: Anticancer activity against human HeLa cells assessed as reduction of Nek2 level at 6.25 uM by Western blot assay; type: functional, cell-based
Summary of the method: (§2)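 HeLa cells in DMEM with 10% FBS were treated with compound at 6.25 μM and harvested at various time points. Extracts were run on SDS-PAGE and Western blotted for Nek2 and Hec1, with p84 (nuclear matrix protein) as loading control. Nek2 level was followed over time after treatment.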

[6] = biological target: T1, Kinetochore protein NDC80 homolog (Homo sapiens) (UniProt O14777); assay: Inhibition of Hec1/Nek2 complex in human Hela cells assessed as mitotic abnormality with multipolar spindle configuration at 3.75 uM after 24 hrs by immuno-fluorescent staining; type: cell-based
T1 sequence (whole entry): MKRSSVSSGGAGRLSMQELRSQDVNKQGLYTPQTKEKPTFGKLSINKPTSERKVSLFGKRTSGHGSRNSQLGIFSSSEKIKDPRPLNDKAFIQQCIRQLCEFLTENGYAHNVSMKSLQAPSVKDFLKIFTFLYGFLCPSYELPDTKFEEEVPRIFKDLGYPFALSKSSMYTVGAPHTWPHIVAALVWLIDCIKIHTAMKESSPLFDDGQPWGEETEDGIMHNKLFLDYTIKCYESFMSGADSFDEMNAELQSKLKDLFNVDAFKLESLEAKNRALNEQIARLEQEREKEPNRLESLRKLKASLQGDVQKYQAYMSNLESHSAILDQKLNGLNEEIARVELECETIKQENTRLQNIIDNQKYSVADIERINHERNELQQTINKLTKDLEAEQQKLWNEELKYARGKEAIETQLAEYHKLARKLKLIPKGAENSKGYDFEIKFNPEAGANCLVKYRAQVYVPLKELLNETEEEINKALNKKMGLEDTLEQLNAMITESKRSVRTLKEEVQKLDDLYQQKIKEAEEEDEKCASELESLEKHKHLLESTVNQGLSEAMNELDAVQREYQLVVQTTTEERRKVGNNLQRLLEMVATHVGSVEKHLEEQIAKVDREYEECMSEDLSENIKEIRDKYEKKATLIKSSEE
Summary of the method: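 HeLa cells were treated with compound at 3.75 μM or buffer mock for 24 h. Cells were immunostained for α-tubulin and γ-tubulin with DAPI for DNA. Mitotic cells were examined for spindle pole number, i.e. multipolar spindles.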

[7] = biological target: T1, Kinetochore protein NDC80 homolog (Homo sapiens); assay: Inhibition of Hec1/Nek2 complex in human Hela cells assessed as mitotic abnormality with multipolar spindle configuration at 3.75 uM after 24 hrs by immuno-fluorescent staining
[8] = system: HeLa; assay: Anticancer activity against human HeLa cells assessed as reduction of Nek2 level at 6.25 uM after 8 to 11 hrs by Western blot assay; type: functional; design: scale not given: the % may be the effect or the level left; summary of the method: as §2
[9] = system: HeLa; assay: Anticancer activity against human HeLa cells expressing H2B-GFP assessed as increase in rate of chromosome misalignment at 2.5 uM after 24 hrs; type: functional, cell-based
Summary of the method: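 HeLa cells expressing the chromosome marker H2B-GFP were treated with compound at 2.5 μM. The incidence of metaphase chromosome alignment was scored. Triplicate sets were measured to give averages and deviations.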

[10] = biological target: T2, Serine/threonine-protein kinase Nek2 (Homo sapiens) (UniProt P51955); assay: Binding affinity to NeK2 in human HeLa cell extract by affinity pulldown assay; type: cell-free
T2 sequence (whole entry): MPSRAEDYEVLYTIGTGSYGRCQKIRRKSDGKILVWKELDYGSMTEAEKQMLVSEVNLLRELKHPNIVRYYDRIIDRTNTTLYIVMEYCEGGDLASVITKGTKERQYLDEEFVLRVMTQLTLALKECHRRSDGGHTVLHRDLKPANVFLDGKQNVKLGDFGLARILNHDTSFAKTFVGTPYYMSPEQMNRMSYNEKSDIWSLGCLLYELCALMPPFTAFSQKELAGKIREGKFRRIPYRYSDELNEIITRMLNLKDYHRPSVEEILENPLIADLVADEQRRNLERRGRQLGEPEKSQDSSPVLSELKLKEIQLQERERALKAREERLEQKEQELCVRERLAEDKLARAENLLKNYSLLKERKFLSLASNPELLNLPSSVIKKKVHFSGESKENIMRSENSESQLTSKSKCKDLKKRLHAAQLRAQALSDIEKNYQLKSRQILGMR
Summary of the method: (§3)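 Compounds were conjugated to affi-gel matrix. HeLa cell extract was incubated with control or compound-conjugated matrices and the precipitates were washed thoroughly. Bound proteins were resolved by SDS-PAGE and Western blotted for Hec1 and Nek2. Whole cell extract served as input, in duplicates.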

[11] = system: HeLa; assay: Cell cycle arrest in human HeLa cells assessed as accumulation at subG1 phase at 2.5 uM after 72 hrs by FACS analysis; type: functional
Summary of the method: (§4)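 HeLa cells were treated with compound at 2.5 μM, with buffer as mock control. Phase contrast images were taken at various time points to assess dying-cell morphology such as membrane bubbling. Cell cycle profiling was done by FACS at 72 h.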

[12] = system: HeLa; assay: Induction of apoptosis in human HeLa cells assessed as morphological changes with membrane bubbling at 2.5 uM; type: functional, cell-based; summary of the method: as §4
[13] = biological target: T1, Kinetochore protein NDC80 homolog (Homo sapiens); assay: Binding affinity to Hec1 in human HeLa cell extract by affinity pulldown assay; type: cell-free; summary of the method: as §3
[14] = system: HeLa; assay: Anticancer activity against human HeLa cells assessed as reduction of Nek2 level at 25 uM by Western blot assay; type: functional, cell-based

Row | SMILES | IC50 [1] [µM] | IC50 [2] [µM] | IC50 [3] [µM] | IC50 [4] [µM] | other results
1 | Cc1ccc(-c2csc(NC(=S)c3ccccc3)n2)c(C)c1 | 18.6 | 22.9 | 21.1 | 19.6 | –
2 | COc1ccc(C(=O)Nc2nc(-c3c(C)cc(C)cc3C)cs2)c(OC)c1 | 13.6 | 9.5 | 9.7 | 11.2 | –
3 | Cc1cc(C)c(-c2csc(NC(=O)c3ccccc3C(F)(F)F)n2)c(C)c1 | 10.6 | 7.5 | 5.9 | 4.1 | –
4 | Cc1ccc(-c2csc(NS(=O)(=O)Cc3ccccc3)n2)c(C)c1 | > 40 | > 40 | > 40 | > 40 | –
5 | Cc1cc(C)c(-c2csc(NC(=O)c3cnccn3)n2)c(C)c1 | 5.7 | 5.9 | 3.2 | 4.7 | –
6 | Cc1cc(C)c(-c2csc(NC(=O)c3ccccn3)n2)c(C)c1 | 5.2 | 4.9 | 4.1 | 2.3 | –
7 | Cc1cc(C)c(-c2csc(NC(=O)c3ccc(O)cc3O)n2)c(C)c1 | > 40 | > 40 | 22.5 | 21.3 | –
8 | Cc1ccc(-c2csc(NC(=O)N3CCOCC3)n2)c(C)c1 | 4.7 | 4.2 | 5.8 | 4 | –
9 | Cc1cc(C)c(-c2csc(NC(=O)N3CCOCC3)n2)c(C)c1 | 2.5 | 3.8 | 1.6 | 4.2 | Activity [5]: Active; Activity [6]: Active; Activity [7]: Active; Activity [8]: 50%; Activity [9]: Active; Activity [10]: inactive; Activity [11]: 20.1%; Activity [12]: Active
10 | CCOC(=O)CN(C(=O)c1ccccc1)c1nc(-c2c(C)cc(C)cc2C)cs1 | 22.2 | 20.2 | 15.8 | 20.2 | –
11 | COc1ccccc1C(=O)Nc1nc(-c2c(C)cc(C)cc2C)cs1 | > 40 | > 40 | > 40 | > 40 | –
12 | COc1ccc(C(=O)Nc2nc(-c3ccc(C)cc3C)cs2)c(OC)c1 | > 40 | > 40 | 23.4 | > 40 | –
13 | Cc1cc(C)c(-c2csc(NC(=O)c3cccnc3)n2)c(C)c1 | 3.6 | 3.9 | 3.2 | 3 | –
14 | Cc1cc(C)c(-c2csc(NC(=O)c3nccs3)n2)c(C)c1 | 11.2 | 14.5 | 4.7 | 11.8 | –
15 | Cc1ccc(-c2csc(NC(=O)c3cncn3C)n2)c(C)c1 | > 25 | > 25 | > 25 | > 25 | –
16 | Cc1ccc(-c2coc(NC(=O)c3ccccc3)n2)c(C)c1 | 18.6 | 19.2 | 14.4 | 16 | –
17 | Cc1cc(C)c(-c2csc(NC(=O)c3ccccc3)n2)c(C)c1 | 2.4 | 2.5 | 1.7 | 2.1 | Activity [5]: Active; Activity [6]: Active; Activity [7]: Active; Activity [8]: 50%; Activity [9]: Active; Activity [13]: Active; Activity [10]: inactive; Activity [11]: 19.9%; Activity [12]: Active

Row | SMILES | IC50 [1] [µM] | IC50 [2] [µM] | IC50 [3] [µM] | IC50 [4] [µM] | other results
18 | Cc1ccc(-c2csc(NC(=O)c3ccncc3)n2)c(C)c1 | 1.6 | 1.2 | 1.1 | 3.4 | Activity [10]: inactive
19 | Cc1ccc(-c2csc(NC(=O)c3cccnc3)n2)c(C)c1 | 5.8 | 8.2 | 4.1 | 5.5 | –
20 | COc1cc(C)cc(C)c1-c1csc(NC(=O)c2ccccc2)n1 | 10.6 | 7.3 | 7.2 | 10.7 | –
21 | COc1ccc(C(=O)Nc2nc(-c3c(C)cc(C)cc3C)cs2)c(O)c1 | 14.4 | 14.8 | 11.8 | 14.4 | –
22 | COc1ccc(C(=O)N(C)c2nc(-c3c(C)cc(C)cc3C)cs2)c(OC)c1 | > 40 | 15.5 | 10.6 | 18.7 | –
23 | Cc1ccc(-c2csc(NC(=O)c3nccs3)n2)c(C)c1 | 7.4 | 10.1 | 2.9 | 6.2 | –
24 | Cc1ccc(-c2csc(NC(=O)c3ccccn3)n2)c(C)c1 | 14.5 | 13.3 | 7.5 | 6.2 | –
25 | Cc1ccc(-c2csc(N)n2)c(C)c1 | > 40 | > 40 | > 40 | > 40 | –
26 | Cc1cc(C)c(-c2csc(NC(=O)c3ccccc3)n2)c(O)c1 | 13.1 | 11.9 | 11.8 | > 40 | –
27 | Cc1ccc(-c2csc(N(C)C(=O)c3ccccc3)n2)c(C)c1 | 20.2 | 14.8 | 13.5 | 16 | –
28 | Cc1cc(C)c(-c2csc(N)n2)c(C)c1 | > 40 | > 40 | > 40 | > 40 | –
29 | Cc1cc(C)c(-c2csc(N(CC(=O)O)C(=O)c3ccccc3)n2)c(C)c1 | > 40 | > 40 | > 40 | > 40 | –
30 | COc1ccc(C(=O)/N=c2\scc(-c3c(C)cc(C)cc3C)n2C)c(OC)c1 | 22 | 23.7 | 22.1 | 21 | –
31 | Cc1ccc(-c2csc(NS(=O)(=O)c3ccccc3)n2)c(C)c1 | > 40 | > 40 | > 40 | > 40 | Activity [14]: inactive; Activity [13]: inactive; Activity [11]: 2.9%
32 | Cc1cc(C)c(-c2csc(NC(=O)c3cncn3C)n2)c(C)c1 | 11.2 | 10.1 | 6.8 | 10.7 | –
33 | Cc1ccc(-c2csc(NC(=O)c3cnccn3)n2)c(C)c1 | > 25 | > 25 | > 25 | > 25 | –
34 | Cc1cc(C)c(-c2csc(N(C)C(=O)c3ccccc3)n2)c(C)c1 | 14.1 | 9.2 | 11.6 | 10.8 | –
